Assay results from ChEMBL document CHEMBL3243963, “Drugs derived from cannabinoids. 7. Tachycardia and analgesia structure-activity relationships in delta9-tetrahydrocannabinol and some synthetic analogues” (J Med Chem, 1978).

Experiments:
[1] = system: Rattus norvegicus; assay: Toxicity in ip dosed Wistar rat assessed as tachycardia; format: organism-based; conditions: in vivo
Method in brief: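 Conscious rats on a warming plate, with rectal temperature kept below 39 °C. Heart rate taken from tail pulse sound (piezo contact microphone, tachograph). Agents given ip in absolute ethanol or distilled water according to solubility. Maximum heart-rate increase plotted against log dose. ED50 with 95% confidence limits by computerized Litchfield–Wilcoxon. Five, six or twelve rats per dose depending on compound.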

[2] = system: Mus musculus; assay: Analgesic activity in po dosed mouse by hot plate test; format: functional
Method in brief: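 Mouse hot-plate antinociception after oral dosing, ten mice per dose. ED50 with 95% confidence limits by computerized Litchfield–Wilcoxon method.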

[3] = system: Mus musculus; assay: Analgesic activity in po dosed mouse by anti-writhing test; format: functional
Method in brief: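 Mouse antiwrithing test after oral dosing, five mice per dose. ED50 (half-maximal effect dose) with 95% confidence limits by computerized modification of Litchfield–Wilcoxon.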

SMILES	Activity [1]	ED50 [1] [mg/kg]	ED50 [2] [mg/kg]	ED50 [3] [mg/kg]
C#CCN1CCC2=C(C1)c1c(OC(=O)C(C)CCN3CCCCC3C)cc(C(C)C(C)CCCCC)cc1OC2(C)C.Cl (stereo unspecified)	Dose-dependent effect	0.53	3.8	7.3
Br.CCCCCc1cc(OC(=O)CCCN2CCOCC2)c2c(c1)OC(C)(C)[C@@H]1CCC(C)=C[C@@H]21	Dose-dependent effect	0.092	168	> 40
CCCCCC(C)C(C)c1cc(OC(=O)CCCN2CCCCC2)c2c(c1)OC(C)(C)C1=C2CC(C)CC1.Cl (stereo unspecified)	Dose-dependent effect	1.92	15	25.9
Br.CCCCCC(C)C(C)c1cc(OC(=O)CCCN2CCOCC2)c2c(c1)OC(C)(C)C1=C2CC(C)CC1 (stereo unspecified)	Dose-dependent effect	2.13	0.5	2.3
C#CCN1CCC2=C(C1)c1c(OC(=O)C(C)CCN3CCCCC3)cc(C(C)C(C)CCCCC)cc1OC2(C)C.Cl (stereo unspecified)	Dose-dependent effect	0.4	4.6	12.2
C#CCN1CCC2=C(C1)c1c(O)cc(C(C)C(C)CCCCC)cc1OC2(C)C (stereo unspecified)	Dose-dependent effect	0.061	7.7	4.3
CCCCCC(C)C(C)c1cc(O)c2c(c1)OC(C)(C)C1=C2CC(C)CC1 (mixture of isomers)	Dose-dependent effect	0.31	9.3	3
CCCCCc1cc(O)c2c(c1)OC(C)(C)[C@@H]1CCC(C)=C[C@@H]21 [DRONABINOL]	Dose-dependent effect	0.062	> 100	43
C#CCN1CCC2=C(C1)c1c(OC(=O)CCCN3CCCCC3)cc(C(C)C(C)CCCCC)cc1OC2(C)C.Cl (stereo unspecified) [NABITAN HYDROCHLORIDE]	Dose-dependent effect	0.11	5.3	12
